Assay results collected from several papers.
Compare with care: the assays were run in different laboratories.
Target: Serine/threonine-protein kinase ULK1 (ULK1, Homo sapiens, UniProt O75385)
One construct used (O75385 1-1050): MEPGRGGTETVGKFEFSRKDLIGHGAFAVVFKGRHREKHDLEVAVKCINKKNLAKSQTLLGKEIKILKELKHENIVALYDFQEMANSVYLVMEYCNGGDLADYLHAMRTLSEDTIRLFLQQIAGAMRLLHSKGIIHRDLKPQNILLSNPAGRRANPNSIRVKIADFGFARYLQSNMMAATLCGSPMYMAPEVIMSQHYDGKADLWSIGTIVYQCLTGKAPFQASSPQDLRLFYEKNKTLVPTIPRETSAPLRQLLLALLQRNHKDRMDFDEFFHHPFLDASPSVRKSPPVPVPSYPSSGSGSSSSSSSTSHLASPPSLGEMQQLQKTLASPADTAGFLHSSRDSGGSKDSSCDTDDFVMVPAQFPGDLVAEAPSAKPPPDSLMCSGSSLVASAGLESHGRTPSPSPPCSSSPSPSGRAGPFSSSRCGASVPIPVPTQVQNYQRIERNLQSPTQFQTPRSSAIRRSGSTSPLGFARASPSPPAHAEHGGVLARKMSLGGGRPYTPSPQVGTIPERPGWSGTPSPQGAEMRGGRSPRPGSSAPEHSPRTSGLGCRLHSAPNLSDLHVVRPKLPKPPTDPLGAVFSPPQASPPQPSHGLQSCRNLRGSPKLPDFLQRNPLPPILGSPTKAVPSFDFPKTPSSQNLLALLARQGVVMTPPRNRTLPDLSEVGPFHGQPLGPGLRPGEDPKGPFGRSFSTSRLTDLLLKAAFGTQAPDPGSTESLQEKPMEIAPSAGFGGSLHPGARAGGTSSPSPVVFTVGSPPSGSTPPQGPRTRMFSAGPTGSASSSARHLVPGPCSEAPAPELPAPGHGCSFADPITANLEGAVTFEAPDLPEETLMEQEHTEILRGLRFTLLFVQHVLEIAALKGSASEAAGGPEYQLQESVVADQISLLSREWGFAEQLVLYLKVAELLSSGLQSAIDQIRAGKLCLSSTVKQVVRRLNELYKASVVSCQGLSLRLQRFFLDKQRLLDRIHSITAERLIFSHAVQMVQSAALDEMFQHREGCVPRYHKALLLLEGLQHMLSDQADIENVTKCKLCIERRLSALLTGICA

| Compound | assay | setting | quantity | value |
| --- | --- | --- | --- | --- |
| CCOCCn1cc(C(=O)Nc2ccc(-n3nc(-c4cccnc4)cc3C(F)(F)F)cn2)ccc1=O | cell-free assay, competition with immobilised ligand | 1 µM | remaining binding | 76% |
| Cc1nn(CC(F)(F)F)cc1Nc1ncc(C2CC2)c(NCCCNC(=O)C2CCC2)n1 | enzyme activity, inhibitor, radiometric | 1 µM | remaining activity | 58% |
| Cc1c(C(=O)O)cc(-c2ccc(C3CCNCC3)cc2)c2ccc(-c3ccc(C(F)(F)F)cc3)cc12 | binding, competition with immobilised ligand | 1 µM | remaining binding | 100% |
| Brc1cnc(Nc2cccc(CN3CCOCC3)c2)nc1NCCc1c[nH]cn1 | enzyme activity, inhibitor, radiometric | 1 µM | remaining activity | 3% |
| CCc1ccccc1C(=O)Nc1n[nH]c2c(C)c(F)c(C3C(C#N)=C(C)N(C)C(C)=C3C#N)cc12 | cell-free assay, competition with immobilised ligand | 1 µM | remaining binding | 29% |
| O=C1NC(=O)c2cc(Nc3ccc(F)cc3)c(Nc3ccc(F)cc3)cc21 | cell-free assay | 0.5 µM | remaining signal | 102% |
| CC(=O)N1CCC(c2ccc(C(=O)NC(=N)N)cc2C(F)(F)F)CC1 | cell-free assay, competition with immobilised ligand | 1 µM | remaining binding | 100% |
| Cc1nn(CC(F)(F)F)cc1Nc1ncc(Br)c(NCc2ccc(S(N)(=O)=O)cc2)n1 | enzyme activity, inhibitor, radiometric | 1 µM | remaining activity | 77% |
| Nc1ncnc2occ(-c3ccc(NC(=O)Nc4cc(C(F)(F)F)ccc4F)cc3)c12 | cell-free assay, inhibitor | 20 µM | remaining signal | 48% |
| COc1cccc2c(NCc3ccccc3)nc(-n3c(N)nc4ccccc43)nc12 | target engagement in cells, inhibitor, chemoproteomics | 20 mM | inhibition | -8.3% |
| FC(F)(F)Oc1cccc(-c2cnc3ccc(-c4ccncc4)nn23)c1 | enzyme activity, inhibitor, radiometric | 5 µM | activity vs control | 92% |
| Cc1ccc(C(=O)NCc2ccsc2)cc1C#Cc1cn(C(C)C)c2ncnc(N)c12 | enzyme activity, inhibitor | 1 µM | activity vs control | 101% |
| c1cc(CN2CCOCC2)cc(Nc2ncc(C3CC3)c(NCCc3c[nH]cn3)n2)c1 | enzyme activity, inhibitor, radiometric | 1 µM | remaining activity | 24% |
| CO[C@H]1CC[C@H](CNc2ccc(S(=O)(=O)NC(=O)c3ccc(N4CCN(CC5=C(c6ccc(Cl)cc6)CC(C)(C)CC5)CC4)cc3Oc3cnc4[nH]ccc4c3)cc2[N+](=O)[O-])CC1 | cell-free assay, competition with immobilised ligand | 1 µM | remaining binding | 82% |
| O=C(Nc1cnn(-c2csc(C(=O)NC3COC3)c2)c1)Nc1ccccc1Cl | enzyme activity, inhibitor | 5 µM | remaining activity | 134% |
| c1ccc(CNc2nc(N3CCOc4ccccc43)nc3c2CCCC3)cc1 | target engagement in cells, inhibitor, chemoproteomics | 20 mM | inhibition | -9% |
| O=C1Nc2ccc(Cl)cc2C1=Cc1cc(Cl)c(O)c(Cl)c1 | cell-free assay | 0.5 µM | remaining signal | 95% |
| O=C(NCCCNc1nc(Nc2cccc(NC(=O)N3CCCC3)c2)ncc1Br)C1CCC1 | enzyme activity, inhibitor, radiometric | 1 µM | remaining activity | 2% |
| COc1cc(/C=C/C(=O)CC(=O)/C=C/c2ccc(O)c(OC)c2)ccc1O | enzyme activity, inhibitor | 1 µM | activity vs control | 88% |
| C[S+]([O-])c1ccc(-c2nc(-c3ccncc3)c(-c3ccc(F)cc3)[nH]2)cc1 (stereo not shown) | cell-free assay | 0.5 µM | remaining signal | 89.3% |
| Cc1nc(Cc2cccc(C(F)(F)F)c2)sc1-c1ccc(C(N)=O)nc1 | cell-free assay, competition with immobilised ligand | 1 µM | remaining binding | 100% |
| O=C(NCCCNc1nc(Nc2cccc(NC(=O)N3CCCC3)c2)ncc1I)c1cccs1 | enzyme activity, inhibitor, radiometric | 1 µM | remaining activity | 4% |
